For assay [1], the system named is Vero. In words: Cytotoxicity against Vero cells after 3 days by Alamar Blue assay. Conditions: Chlorocebus sabaeus, 72 h. Format: cell-based. The method in brief: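 Vero (African green monkey kidney epithelial) cells were grown without CO₂ in L15 with antibiotics and heat-inactivated calf serum. Cells in medium with 2X Alamar Blue were added at 1.3×10^4 cells/well to 2-fold serial drug dilutions. Plates were incubated 3 days at 37 °C, and IC50 was calculated per the manufacturer's directions.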

Assay [2] has as its system Mycobacterium tuberculosis. In words: […]. The assay is classed as functional. The method in brief: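 Strains were grown at 37 °C in 7H9 Middlebrook broth with 10% OADC, 0.05% Tween and 0.2% glycerol. Compounds were dissolved in DMSO and serially diluted 2-fold, then bacteria were added. Plates were incubated 6 days at 37 °C, then 24 h more with Alamar Blue. MIC was the lowest concentration (μg/mL) that prevented the colour change. Run in triplicate.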

≈ marks a conversion by molar mass, not a printed value. Some results are limits rather than exact numbers.

A word on the IC50: it is the concentration needed to halve the response being measured. Low values mean greater potency, high ones weaker potency. The term MIC denotes the smallest concentration in the dilution series that meets the test's criterion for growth inhibition. Turning to `O=C(Nc1cc2nc(C3CCCCC3)[nH]c2cc1N1CCCC1)c1ccc(Br)cc1`, the IC50 in assay [1] is > 100 µg/mL. For the same compound, the MIC in assay [2] (H37Rv, 144 h) was found to be 1.56 µg/mL (≈ 3.34 µM). As to `CCCCCC(=O)Nc1cc2nc(C3CCCCC3)[nH]c2cc1N1CCCC1`, in assay [1], the IC50 was > 100 µg/mL. Moreover, the MIC in assay [2] (H37Rv, 144 h) is 6.25 µg/mL (≈ 16.3 µM).

On to `CN(C)c1cc2[nH]c(C3CCCCC3)nc2cc1NC(=O)OCc1ccccc1`, for which, in assay [1], the IC50 was > 100 µg/mL. This compound displayed an MIC in assay [2] (H37Rv, 144 h) of 0.16 µg/mL (≈ 0.408 µM). For `CCN(CC)c1cc2[nH]c(C3CCCCC3)nc2cc1NC(=O)NCc1ccccc1` the same measures were > 100 µg/mL and > 100 µg/mL. With `CCCCOC(=O)Nc1cc2nc(C3CCCCC3)[nH]c2cc1N(CC)CCN(C)C`, the IC50 in assay [1] is > 100 µg/mL. In assay [2] (H37Rv, 144 h), this compound showed an MIC of 100 µg/mL (≈ 233 µM).

As to `CCCCNC(=O)Nc1cc2nc(C3CCCCC3)[nH]c2cc1N(CC)CC`, the IC50 in assay [1] was > 100 µg/mL. The MIC in assay [2] (H37Rv, 144 h) was > 100 µg/mL.

In the case of `O=C(Nc1cc2nc(C3CCCCC3)[nH]c2cc1N1CCCC1)c1ccccc1`, in assay [1], the IC50 is > 100 µg/mL. The same compound gave an MIC in assay [2] (H37Rv, 144 h) of 6.25 µg/mL (≈ 16.1 µM). The matching figures for `CCN(CC)c1cc2[nH]c(C3CCCCC3)nc2cc1NC(=O)c1ccc(OC(F)F)cc1`: > 100 µg/mL and > 100 µg/mL. The matching figures for `CCCOCC(=O)Nc1cc2nc(C3CCCCC3)[nH]c2cc1N(CC)CC`: > 100 µg/mL and 25 µg/mL (≈ 64.7 µM). On to `CCN(CC)c1cc2[nH]c(C3CCCCC3)nc2cc1NC(=O)OCCOCCOC`, for which, in assay [1], the IC50 is > 100 µg/mL. Also, in assay [2] (H37Rv, 144 h), it took 12.5 µg/mL (≈ 28.9 µM) to inhibit growth (MIC). The matching figures for `CCCCOC(=O)Nc1cc2nc(C3CCCCC3)[nH]c2cc1N(C)CCN(C)C`: > 100 µg/mL and > 100 µg/mL. Turning to `CCN(CC)c1cc2[nH]c(C3CCCCC3)nc2cc1NC(=O)c1ccc(OC)cc1`, the MIC in assay [2] (H37Rv, 144 h) was 1.56 µg/mL (≈ 3.71 µM). The same measure, in the same setting: the value for `CCCCCC(=O)Nc1cc2nc(C3CCCCC3)[nH]c2cc1N(CC)CC` was 12.5 µg/mL (≈ 32.5 µM). Consider `CCCN(CCC)c1cc2[nH]c(C3CCCCC3)nc2cc1NC(=O)OCc1ccccc1`, for which the IC50 in assay [1] is > 100 µg/mL. Moreover, the MIC in assay [2] (H37Rv, 144 h) is > 100 µg/mL. For the compound `CCCCOC(=O)Nc1cc2nc(C3CCCCC3)[nH]c2cc1N(CCC)CCC`, the IC50 in assay [1] is > 100 µg/mL. Moreover, the MIC in assay [2] (H37Rv, 144 h) is 6.25 µg/mL (≈ 15.1 µM). For `CCN(CC)c1cc2[nH]c(C3CCCCC3)nc2cc1NC(=O)OCC(F)(F)F` the same measures were > 100 µg/mL and 1.56 µg/mL (≈ 3.78 µM). The matching figures for `CCCOCC(=O)Nc1cc2nc(C3CCCCC3)[nH]c2cc1N1CCCC1`: > 100 µg/mL and 12.5 µg/mL (≈ 32.5 µM). The matching figures for `CN(C)c1cc2[nH]c(C3CCCCC3)nc2cc1NC(=O)c1ccc(Br)cc1`: > 100 µg/mL and 0.31 µg/mL (≈ 0.702 µM). For `CCCNC(=O)Nc1cc2nc(C3CCCCC3)[nH]c2cc1N(CC)CC`, in assay [1], the IC50 is > 100 µg/mL. The MIC in assay [2] (H37Rv, 144 h) is > 100 µg/mL. Turning to `O=C(Nc1cc2nc(C3CCCCC3)[nH]c2cc1N1CCCC1)OCC(F)(F)F`, the IC50 in assay [1] was > 100 µg/mL. In assay [2] (H37Rv, 144 h), this compound came in with an MIC of 0.31 µg/mL (≈ 0.755 µM). On to `CCOCCOC(=O)Nc1cc2nc(C3CCCCC3)[nH]c2cc1N(CC)CC`, for which the IC50 in assay [1] was > 100 µg/mL. Moreover, the lowest concentration to inhibit growth in assay [2] (H37Rv, 144 h) (MIC) was 1.56 µg/mL (≈ 3.88 µM). The matching figures for `CCN(CC)c1cc2[nH]c(C3CCCCC3)nc2cc1NC(=O)c1ccc(F)cc1F`: > 100 µg/mL and > 100 µg/mL. For `CCOc1ccc(C(=O)Nc2cc3nc(C4CCCCC4)[nH]c3cc2N(CC)CC)cc1` the same measures were > 100 µg/mL and > 100 µg/mL.

Regarding `CCCCNC(=O)Nc1cc2nc(C3CCCCC3)[nH]c2cc1N1CCCC1`, the IC50 in assay [1] was > 100 µg/mL. The MIC in assay [2] (H37Rv, 144 h) was determined as 25 µg/mL (≈ 65.2 µM). The matching figures for `CCCCNC(=O)Nc1cc2nc(C3CCCCC3)[nH]c2cc1N(C)C`: > 100 µg/mL and 6.25 µg/mL (≈ 17.5 µM). The matching figures for `COCCOC(=O)Nc1cc2nc(C3CCCCC3)[nH]c2cc1N1CCCC1`: > 100 µg/mL and 3.13 µg/mL (≈ 8.1 µM). In the case of `CCCCOC(=O)Nc1cc2nc(C3CCCCC3)[nH]c2cc1N(CC)CC`, the IC50 in assay [1] was > 100 µg/mL. Also, it took 1.25 µg/mL (≈ 3.23 µM) to inhibit growth in assay [2] (W210, 144 h) (MIC). For `CCN(CC)c1cc2[nH]c(C3CCCCC3)nc2cc1NC(=O)c1ccc(F)cc1`, in assay [1], the IC50 was > 100 µg/mL. The MIC in assay [2] (H37Rv, 144 h) is > 100 µg/mL. As to `NNC(=O)c1ccncc1` [ISONIAZID], the MIC was 0.013 µg/mL (≈ 0.0948 µM) in assay [2] (H37Rv, 144 h) and 0.01 µg/mL (≈ 0.0729 µM) in assay [2] (W210, 144 h). With `O=C(CCc1ccccc1)Nc1cc2nc(C3CCCCC3)[nH]c2cc1N1CCCC1`, in assay [1], the IC50 was > 100 µg/mL. Also, inhibition of growth in assay [2] (H37Rv, 144 h) (MIC) required 12.5 µg/mL (≈ 30 µM).

As for `CCN(CC)c1cc2[nH]c(C3CCCCC3)nc2cc1NC(=O)c1ccc(Br)cc1`, the IC50 in assay [1] was > 100 µg/mL. The compound further came in with an MIC in assay [2] (H37Rv, 144 h) of 100 µg/mL (≈ 213 µM). The matching figures for `CN(C)c1cc2[nH]c(C3CCCCC3)nc2cc1NC(=O)c1ccc(C(C)(C)C)cc1`: > 100 µg/mL and 1.56 µg/mL (≈ 3.73 µM). The matching figures for `CCCOCC(=O)Nc1cc2nc(C3CCCCC3)[nH]c2cc1N(C)C`: < 50 µg/mL and 6.25 µg/mL (≈ 17.4 µM). The matching figures for `CN(C)c1cc2[nH]c(C3CCCCC3)nc2cc1NC(=O)c1cccs1`: > 100 µg/mL and 5 µg/mL (≈ 13.6 µM). Take `CN(C)c1cc2[nH]c(C3CCCCC3)nc2cc1NC(=O)c1ccc(F)cc1`: the IC50 in assay [1] is > 100 µg/mL. The same compound showed an MIC in assay [2] (H37Rv, 144 h) of 0.63 µg/mL (≈ 1.66 µM).

In the case of `CCc1ccc(C(=O)Nc2cc3nc(C4CCCCC4)[nH]c3cc2N(CC)CC)cc1`, the IC50 in assay [1] is > 100 µg/mL. Moreover, the MIC in assay [2] (H37Rv, 144 h) was found to be 1.56 µg/mL (≈ 3.73 µM). Consider `CCCc1ccc(C(=O)Nc2cc3nc(C4CCCCC4)[nH]c3cc2N(CC)CC)cc1`, for which, in assay [2] (H37Rv, 144 h), the MIC is > 100 µg/mL.

For `CCN(CC)c1cc2[nH]c(C3CCCCC3)nc2cc1NC(=O)c1cccc(Br)c1`, in assay [1], the IC50 is > 100 µg/mL. For the same compound, in assay [2] (H37Rv, 144 h), the MIC is > 100 µg/mL. For the compound `CN(C)c1cc2[nH]c(C3CCCCC3)nc2cc1NC(=O)c1ccco1`, the IC50 in assay [1] was > 100 µg/mL. For the same compound, in assay [2] (H37Rv, 144 h), inhibition of growth (MIC) required 6.25 µg/mL (≈ 17.7 µM). The matching figures for `CCN(CC)c1cc2[nH]c(C3CCCCC3)nc2cc1NC(=O)c1ccc(C)cc1`: > 100 µg/mL and 12.5 µg/mL (≈ 30.9 µM). For `CCCN(CCC)c1cc2[nH]c(C3CCCCC3)nc2cc1NC(=O)c1ccccc1` the same measures were > 100 µg/mL and > 100 µg/mL. The matching figures for `CN(C)c1cc2[nH]c(C3CCCCC3)nc2cc1NC(=O)c1ccc(OC(F)(F)F)cc1`: > 100 µg/mL and 0.16 µg/mL (≈ 0.358 µM).

On to `Cc1ccc(C(=O)Nc2cc3nc(C4CCCCC4)[nH]c3cc2N(C)C)cc1`, for which, in assay [1], the IC50 is > 100 µg/mL. This compound also showed an MIC in assay [2] (H37Rv, 144 h) of 0.31 µg/mL (≈ 0.823 µM). For `CCN(CC)c1cc2[nH]c(C3CCCCC3)nc2cc1NC(=O)c1cnccn1` the same measures were > 100 µg/mL and 10 µg/mL (≈ 25.5 µM). `CN(C)c1cc2[nH]c(C3CCCCC3)nc2cc1NC(=O)c1ccc(F)cc1F`: in assay [1], the IC50 was > 100 µg/mL. The same compound came in with an MIC in assay [2] (H37Rv, 144 h) of 0.31 µg/mL (≈ 0.778 µM). For `CCCc1ccc(C(=O)Nc2cc3nc(C4CCCCC4)[nH]c3cc2N(C)C)cc1` the same measures were > 100 µg/mL and 0.63 µg/mL (≈ 1.56 µM). In assay [2] (H37Rv, 144 h), `CCN(CC)c1cc2[nH]c(C3CCCCC3)nc2cc1NC(=O)c1ccc(N(C)C)cc1` gave an MIC of 12.5 µg/mL (≈ 28.8 µM). Turning to `CCOCCOC(=O)Nc1cc2nc(C3CCCCC3)[nH]c2cc1N(C)C`, in assay [1], the IC50 was > 100 µg/mL. Besides, the MIC in assay [2] (H37Rv, 144 h) was determined as 0.31 µg/mL (≈ 0.828 µM). The matching figures for `COc1ccc(C(=O)Nc2cc3nc(C4CCCCC4)[nH]c3cc2N(C)C)cc1`: > 100 µg/mL and 0.31 µg/mL (≈ 0.79 µM). The matching figures for `CCCNC(=O)Nc1cc2nc(C3CCCCC3)[nH]c2cc1N1CCCC1`: > 100 µg/mL and 100 µg/mL (≈ 271 µM). `O=C(Nc1cc2nc(C3CCCCC3)[nH]c2cc1N1CCCC1)OCc1ccccc1`: the MIC in assay [2] (H37Rv, 144 h) was 3.13 µg/mL (≈ 7.48 µM). Still for that read-out and setting: the value for `CCCCOC(=O)Nc1cc2nc(C3CCCCC3)[nH]c2cc1N1CCCC1` was 0.39 µg/mL (≈ 1.01 µM).

The values above are taken from ChEMBL document CHEMBL3124890, “SAR studies on trisubstituted benzimidazoles as inhibitors of Mtb FtsZ for the development of novel antitubercular agents” (J Med Chem, 2013).
